The text below walks through data of the M2OR odorant receptor database.

Common to all, as to conditions: stereoisomer not certain
One assay addresses T1, OR2J2 (Homo sapiens) (UniProt O76002).
T1 sequence (whole entry): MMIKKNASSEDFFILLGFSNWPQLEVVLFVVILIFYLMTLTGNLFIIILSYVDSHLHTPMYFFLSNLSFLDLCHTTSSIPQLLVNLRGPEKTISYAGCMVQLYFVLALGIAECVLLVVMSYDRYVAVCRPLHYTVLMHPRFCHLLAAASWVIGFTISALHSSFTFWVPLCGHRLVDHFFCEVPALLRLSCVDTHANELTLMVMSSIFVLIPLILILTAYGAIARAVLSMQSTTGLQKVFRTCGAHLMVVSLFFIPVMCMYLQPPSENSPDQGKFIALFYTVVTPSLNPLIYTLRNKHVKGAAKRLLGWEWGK
A digest of the protocol: (§1)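 Whether a receptor–molecule pair is responsive (active) rests on the original authors' judgment that its measured signal was statistically different from baseline. Pairs without that judgment are non-responsive (inactive). Sources used varied assay methods, commonly transient luciferase assays in mammalian cell lines.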

For another assay, the target named is T2, OR2J1 (Homo sapiens) (UniProt Q9GZK6).
T2 sequence (whole entry): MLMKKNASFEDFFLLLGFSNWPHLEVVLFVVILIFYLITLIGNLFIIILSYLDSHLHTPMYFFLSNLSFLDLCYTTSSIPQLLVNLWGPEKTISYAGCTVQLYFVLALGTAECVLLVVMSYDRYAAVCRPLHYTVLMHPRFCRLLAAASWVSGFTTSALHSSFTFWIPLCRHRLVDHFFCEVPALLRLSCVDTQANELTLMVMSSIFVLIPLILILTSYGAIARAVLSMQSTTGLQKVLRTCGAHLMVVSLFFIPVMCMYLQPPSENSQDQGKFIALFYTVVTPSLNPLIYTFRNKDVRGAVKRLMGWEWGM
Put shortly: as §1

The target of a further assay is T3, OR2J3 (Homo sapiens) (UniProt O76001).
T3 sequence (whole entry): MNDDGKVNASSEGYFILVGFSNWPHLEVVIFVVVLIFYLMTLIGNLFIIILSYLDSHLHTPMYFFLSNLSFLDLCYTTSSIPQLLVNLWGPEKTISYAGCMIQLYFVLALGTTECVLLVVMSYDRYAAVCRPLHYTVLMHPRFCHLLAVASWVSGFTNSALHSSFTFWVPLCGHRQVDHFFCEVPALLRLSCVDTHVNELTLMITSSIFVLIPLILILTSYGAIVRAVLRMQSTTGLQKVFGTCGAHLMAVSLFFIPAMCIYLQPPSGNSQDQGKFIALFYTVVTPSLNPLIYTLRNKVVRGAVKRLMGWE
Put shortly:
as §1

The target in a further assay is T4, OR2K2 (Homo sapiens) (UniProt Q8NGT1).
T4 sequence (whole entry): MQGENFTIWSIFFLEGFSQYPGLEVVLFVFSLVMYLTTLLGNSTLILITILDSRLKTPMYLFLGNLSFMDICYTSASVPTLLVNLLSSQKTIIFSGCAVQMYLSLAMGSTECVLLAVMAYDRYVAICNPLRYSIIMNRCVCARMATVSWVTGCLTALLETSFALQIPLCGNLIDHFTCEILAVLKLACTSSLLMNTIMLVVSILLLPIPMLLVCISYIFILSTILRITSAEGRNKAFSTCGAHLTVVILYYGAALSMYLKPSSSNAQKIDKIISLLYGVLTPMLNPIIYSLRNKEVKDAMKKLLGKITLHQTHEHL
Put shortly:
as §1

Another assay has as its target T5, OR2L13 (Homo sapiens) (UniProt Q8N349).
T5 sequence (whole entry): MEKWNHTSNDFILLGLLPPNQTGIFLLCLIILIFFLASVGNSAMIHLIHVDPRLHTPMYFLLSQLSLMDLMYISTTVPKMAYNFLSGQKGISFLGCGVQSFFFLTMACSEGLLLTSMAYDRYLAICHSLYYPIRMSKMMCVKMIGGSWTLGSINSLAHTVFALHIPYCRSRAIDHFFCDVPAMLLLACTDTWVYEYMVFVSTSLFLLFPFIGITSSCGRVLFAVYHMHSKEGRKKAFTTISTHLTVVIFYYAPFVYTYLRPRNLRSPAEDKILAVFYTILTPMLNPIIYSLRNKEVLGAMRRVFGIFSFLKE
Put shortly: as §1

The target of another assay is T6, OR2L3 (Homo sapiens) (UniProt Q8NG85).
T6 sequence (whole entry): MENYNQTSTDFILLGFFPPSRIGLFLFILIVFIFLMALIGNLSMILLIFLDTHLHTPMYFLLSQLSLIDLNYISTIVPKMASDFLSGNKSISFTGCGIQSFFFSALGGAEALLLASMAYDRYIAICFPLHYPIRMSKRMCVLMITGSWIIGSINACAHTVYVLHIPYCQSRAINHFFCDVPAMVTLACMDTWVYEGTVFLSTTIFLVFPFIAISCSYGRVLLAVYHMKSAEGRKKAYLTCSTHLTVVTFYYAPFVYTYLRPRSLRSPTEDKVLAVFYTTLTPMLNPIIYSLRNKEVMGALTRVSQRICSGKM
A digest of the protocol: as §1

Another assay addresses T7, OR2L5 (Homo sapiens) (UniProt Q8NG80).
T7 sequence (whole entry): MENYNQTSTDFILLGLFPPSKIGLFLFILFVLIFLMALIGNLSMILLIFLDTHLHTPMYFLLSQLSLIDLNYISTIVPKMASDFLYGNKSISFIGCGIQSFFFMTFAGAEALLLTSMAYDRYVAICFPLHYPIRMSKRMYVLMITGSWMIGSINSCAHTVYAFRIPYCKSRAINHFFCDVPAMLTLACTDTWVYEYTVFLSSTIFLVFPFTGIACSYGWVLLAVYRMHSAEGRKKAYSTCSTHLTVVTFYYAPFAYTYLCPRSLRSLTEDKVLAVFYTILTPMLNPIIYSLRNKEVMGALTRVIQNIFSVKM
Put shortly: as §1

The target in the next assay is T8, OR2L8 (Homo sapiens) (UniProt Q8NGY9).
T8 sequence (whole entry): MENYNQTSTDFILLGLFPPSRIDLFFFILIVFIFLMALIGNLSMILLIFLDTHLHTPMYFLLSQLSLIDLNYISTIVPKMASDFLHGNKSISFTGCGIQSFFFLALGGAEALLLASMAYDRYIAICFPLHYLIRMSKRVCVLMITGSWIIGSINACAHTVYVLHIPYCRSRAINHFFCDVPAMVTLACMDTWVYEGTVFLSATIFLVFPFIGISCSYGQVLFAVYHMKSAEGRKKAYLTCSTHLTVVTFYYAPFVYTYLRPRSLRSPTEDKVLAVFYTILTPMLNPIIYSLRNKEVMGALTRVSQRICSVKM
A digest of the protocol: as §1

The target of another assay is T9, OR2M2 (Homo sapiens) (UniProt Q96R28).
T9 sequence (whole entry): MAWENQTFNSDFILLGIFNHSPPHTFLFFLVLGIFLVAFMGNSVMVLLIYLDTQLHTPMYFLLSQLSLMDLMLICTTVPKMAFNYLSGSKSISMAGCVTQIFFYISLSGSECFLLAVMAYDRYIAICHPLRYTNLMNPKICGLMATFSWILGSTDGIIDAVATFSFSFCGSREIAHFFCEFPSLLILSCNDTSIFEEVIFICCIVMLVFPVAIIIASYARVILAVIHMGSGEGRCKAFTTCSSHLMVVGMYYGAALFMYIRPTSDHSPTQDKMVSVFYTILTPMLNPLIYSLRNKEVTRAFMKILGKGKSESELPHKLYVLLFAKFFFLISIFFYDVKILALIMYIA
A digest of the protocol:
as §1

The target of a further assay is T10, OR2M3 (Homo sapiens) (UniProt Q8NG83).
T10 sequence (whole entry): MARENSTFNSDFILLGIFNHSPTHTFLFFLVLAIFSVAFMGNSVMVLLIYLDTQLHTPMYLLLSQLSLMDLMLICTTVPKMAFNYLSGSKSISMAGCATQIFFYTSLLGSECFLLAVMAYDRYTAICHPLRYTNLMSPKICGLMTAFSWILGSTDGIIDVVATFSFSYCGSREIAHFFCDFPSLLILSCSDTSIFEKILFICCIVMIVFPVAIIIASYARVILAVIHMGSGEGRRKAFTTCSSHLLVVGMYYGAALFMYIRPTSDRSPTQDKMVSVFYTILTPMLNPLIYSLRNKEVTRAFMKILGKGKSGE
A digest of the protocol:
as §1

A further assay relates to T11, OR2H2.
T11 sequence (whole entry): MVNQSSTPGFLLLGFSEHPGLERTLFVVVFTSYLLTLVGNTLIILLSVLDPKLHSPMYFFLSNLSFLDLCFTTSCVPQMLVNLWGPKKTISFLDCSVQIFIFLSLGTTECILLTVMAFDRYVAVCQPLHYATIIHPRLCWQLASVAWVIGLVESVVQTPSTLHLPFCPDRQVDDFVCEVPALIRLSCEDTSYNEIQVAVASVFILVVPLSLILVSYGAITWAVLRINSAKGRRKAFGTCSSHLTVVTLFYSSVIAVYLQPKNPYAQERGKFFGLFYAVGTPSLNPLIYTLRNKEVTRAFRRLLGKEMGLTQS
Put shortly: as §1

In a further assay the test system is T12, OR2J1 L14I V182A.
T12 sequence (whole entry): T2 sequence (whole entry) with L14I, V182A
A digest of the protocol:
as §1

The next assay deals with T13, OR2J2.
T13 sequence (whole entry): T1 sequence (whole entry) with H74Y, A111T, A146V, A218T
A digest of the protocol:
as §1

The subject of the next assay is T14, OR2J3.
T14 sequence (whole entry): T3 sequence (whole entry) with V228I, I261M
A digest of the protocol:
as §1

In another assay the target is T15, OR2L2 (Homo sapiens) (UniProt Q8NH16).
T15 sequence (whole entry): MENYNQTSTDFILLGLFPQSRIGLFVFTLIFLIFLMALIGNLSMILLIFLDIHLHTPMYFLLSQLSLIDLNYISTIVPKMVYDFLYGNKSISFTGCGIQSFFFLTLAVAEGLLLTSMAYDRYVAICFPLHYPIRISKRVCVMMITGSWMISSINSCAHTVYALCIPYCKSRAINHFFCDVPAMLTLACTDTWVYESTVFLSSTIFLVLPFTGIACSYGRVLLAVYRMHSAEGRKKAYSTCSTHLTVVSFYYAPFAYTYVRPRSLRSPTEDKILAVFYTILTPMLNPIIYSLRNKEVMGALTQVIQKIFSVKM
Put shortly:
as §1

In assay [1] the test system is OR2J1. Put shortly:
as §1
Target sequence in this assay (as listed by the source): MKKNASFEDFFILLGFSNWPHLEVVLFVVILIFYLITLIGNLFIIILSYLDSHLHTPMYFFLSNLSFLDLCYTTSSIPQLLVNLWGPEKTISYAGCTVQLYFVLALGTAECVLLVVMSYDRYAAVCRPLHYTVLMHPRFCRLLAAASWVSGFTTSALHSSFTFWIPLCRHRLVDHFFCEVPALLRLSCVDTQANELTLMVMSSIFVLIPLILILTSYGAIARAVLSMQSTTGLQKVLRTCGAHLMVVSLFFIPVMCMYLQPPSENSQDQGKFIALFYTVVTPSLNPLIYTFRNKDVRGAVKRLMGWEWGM

The test system of assay [2] is OR2J1. Put shortly:
as §1
The source holds these as a separate data set.

SMILES strings stand for the structures. Changes are numbered by the printed parent chain.
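Note: active if original authors judged signal statistically different from baseline.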

As for `CC(C)=CCCC(C)CCO` (stereo not drawn), in the assay with OR2J2 (Homo sapiens), the “odorant receptor agonist call” value was “inactive”.

`CCCCC(C)=O`: the “odorant receptor agonist call” value with OR2J2 (Homo sapiens) is “inactive”.

As for `CC1CCCCCCCCCCCCC(=O)C1` (stereo not drawn), the “odorant receptor agonist call” value with OR2J1 (Homo sapiens), with OR2J2 (Homo sapiens), with OR2J3 (Homo sapiens), with OR2K2 (Homo sapiens), with OR2L13 (Homo sapiens) and with OR2L3 (Homo sapiens) was “inactive” in each case. Moreover, the “odorant receptor agonist call” value with OR2L5 (Homo sapiens), with OR2L8 (Homo sapiens), in the assay with OR2M2 (Homo sapiens) and with OR2M3 (Homo sapiens) was “inactive” each time.

As to `CCCCCCCO`, in the assay with OR2J2 (Homo sapiens), the “odorant receptor agonist call” value is “active”.

Regarding `CCCCCO`, the “odorant receptor agonist call” value with OR2J2 (Homo sapiens) was “inactive”.

On to `CC1=C(O)C(=O)OC1C` (stereo not drawn), for which the “odorant receptor agonist call” value in the assay on OR2H2, with OR2J1 (Homo sapiens), in the assay with OR2J1 L14I V182A, in the assay on OR2J2, with OR2J3 (Homo sapiens) and in the assay with OR2J3 was “inactive” in each case. In addition, the “odorant receptor agonist call” value with OR2K2 (Homo sapiens), with OR2L13 (Homo sapiens), with OR2L2 (Homo sapiens), with OR2L3 (Homo sapiens), with OR2L5 (Homo sapiens) and with OR2L8 (Homo sapiens) was “inactive” throughout. The “odorant receptor agonist call” value with OR2M2 (Homo sapiens) and with OR2M3 (Homo sapiens) was “inactive” throughout.

Take `CCC1OC(=O)C(O)=C1C` (stereo not drawn): the “odorant receptor agonist call” value with OR2H2, with OR2J1 (Homo sapiens), in the assay on OR2J1 L14I V182A, with OR2J2, with OR2J3 (Homo sapiens) and in the assay with OR2J3 was “inactive” in each case. Moreover, the “odorant receptor agonist call” value with OR2K2 (Homo sapiens), with OR2L13 (Homo sapiens), with OR2L2 (Homo sapiens), with OR2L3 (Homo sapiens), with OR2L5 (Homo sapiens) and with OR2L8 (Homo sapiens) was “inactive” each time. The “odorant receptor agonist call” value with OR2M2 (Homo sapiens) and with OR2M3 (Homo sapiens) was “inactive” throughout.

Take `CCCCC(S)C(C)CO` (stereo not drawn): the “odorant receptor agonist call” value in the assay with OR2J1 (Homo sapiens), in the assay with OR2J2 (Homo sapiens), in the assay with OR2J3 (Homo sapiens), with OR2K2 (Homo sapiens), in the assay with OR2L13 (Homo sapiens) and in the assay with OR2L2 (Homo sapiens) was “inactive” in each case. Moreover, the “odorant receptor agonist call” value in the assay with OR2L3 (Homo sapiens), with OR2L5 (Homo sapiens), with OR2L8 (Homo sapiens), with OR2M2 (Homo sapiens) and with OR2M3 (Homo sapiens) was “inactive” throughout.

As for `c1ccccc1`, the “odorant receptor agonist call” value with OR2J2 (Homo sapiens) is “inactive”.

Regarding `CCCCOC=O`, the “odorant receptor agonist call” value with OR2J2 (Homo sapiens) is “inactive”.

As for `CCCC(C)=CC(=O)O`, the “odorant receptor agonist call” value in the assay with OR2J1 [1] and in the assay on OR2J1 [2] was “inactive” in each case.

Regarding `CCCCOC(=O)C(C)OC(=O)CCC` (stereo not drawn), the “odorant receptor agonist call” value with OR2J2 (Homo sapiens) was “inactive”.
